This is an account of results in PubChem BioAssay.

A short description of test [1]: Her2 expression decrease, cell viability multiplex – SKBR3 breast tumor cells, AlphaScreen, ATP viability, primary screen (AID 461;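 active = Her2 level under about 52% in both replicate screens, with viability over 70% of control, limit read from the data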;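 for Her2 level: lower value means less Her2 protein in the cells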;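 for viability: percent of carrier control wells set as 100% viability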). The conditions noted are these: SKBR3 Her2 protein level, 18-24 h, measured here: SKBR3 viability, ATP luminescence, at 10 µM.
Test [2] deals with Receptor tyrosine-protein kinase erbB-2 (Homo sapiens) (UniProt P04626). The test is described as above. The conditions noted are these: 18-24 h, at 10 µM, stronger effect = lower value.
Test [3] can be described thus: reduced viability of SK-BR-3 breast cancer cells – cell-based, 24 h, human, pilot screen (AID 572;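 active = viability at or below 10% of carrier control in both of two separate runs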;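 note: compound exposure lasted between 18 and 24 h rather than exactly 24 h; 100% = carrier-treated control wells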). As to conditions: SK-BR-3 viability, CellTiter-Glo luminescence, at 10 µM, stronger effect = lower value. (In ATP-based viability assays light output follows the ATP content of the culture.)
A short description of test [4]: HUVEC growth inhibition – cell-based, human, primary screen (AID 575;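 active = viability at or below 30% in both replicate assays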;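 note: 100% = median of untreated cell wells with 0.1% DMSO on each plate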). As to conditions: HUVEC proliferation, CellTiter-Glo luminescence, 72 h; at 10 µM; stronger effect = lower value. The method in brief: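 Test system: HUVEC primary cells. Quantity: 1250 endothelial cells in each well. Dosing: single-point 10 µM, DMSO 0.1% final. Incubation: 72 h treatment at 37 °C. Measured by: CTG luminescence. Control set: DMSO cell controls and MePR drug controls. Plate: collagen-coated 384-well format.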

Test [5] in a line: H69AR cell proliferation blockers – human, duplicate replicates, primary screen (AID 580;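 active = viability at or under a set limit in both replicates, limit being median viability minus 3 SD, cut at about 48% in these data, passing the limit was not always enough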;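 note: 100% = mean luminescence of untreated wells and 0% = no signal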). The conditions noted are these: H69AR lung tumor cells viability, ATP luminescence, 72 h; at 10 µM; stronger effect = lower value.
Test [6] is described as follows: MRP1 drug-resistance reversers in H69AR cells – cell-based, doxorubicin co-treatment, pilot screen (AID 601;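 active = viability loss from added drug above about 55%, and viability with drug at most 40%, in both replicates, limit read from the data, passing the limit was not always enough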). The conditions noted are these: CellTiter-Glo, 72 h, at 10 µM; for differential viability (reversal): stronger effect = higher value.
A short description of test [7]: yeast transport mutant growth inhibition pilot in 384-well plates, post-Golgi transport modulator project (AID 636; in the data active = inhibition above about 31%). As to conditions: absorbance 615 nm, about 18 h, stronger effect = higher value.
Test [8] can be described thus: growth suppression of yeast trafficking mutant, preliminary HTS, modulators of trafficking downstream of Golgi apparatus project, 1536-format plate, OD 615 nm (AID 637). The conditions noted are these: yeast transport mutant growth, absorbance 615 nm, 18 h; stronger effect = higher value.
The mark [9] stands for this setting: H69AR cells + 2 uM doxorubicin, measured here: viability with 2 uM doxorubicin, stronger effect = lower value.
The mark [10] stands for this setting: H69AR cells, compound alone cytotoxicity.

Activity calls are given as the source filed them. Cut-off read from the data, not from the text of the source, unless noted: active = inhibition above about 30%; inactive = the rest.

Receptor tyrosine-protein kinase erbB-2 (Homo sapiens), sequence (P04626 whole entry, looked up): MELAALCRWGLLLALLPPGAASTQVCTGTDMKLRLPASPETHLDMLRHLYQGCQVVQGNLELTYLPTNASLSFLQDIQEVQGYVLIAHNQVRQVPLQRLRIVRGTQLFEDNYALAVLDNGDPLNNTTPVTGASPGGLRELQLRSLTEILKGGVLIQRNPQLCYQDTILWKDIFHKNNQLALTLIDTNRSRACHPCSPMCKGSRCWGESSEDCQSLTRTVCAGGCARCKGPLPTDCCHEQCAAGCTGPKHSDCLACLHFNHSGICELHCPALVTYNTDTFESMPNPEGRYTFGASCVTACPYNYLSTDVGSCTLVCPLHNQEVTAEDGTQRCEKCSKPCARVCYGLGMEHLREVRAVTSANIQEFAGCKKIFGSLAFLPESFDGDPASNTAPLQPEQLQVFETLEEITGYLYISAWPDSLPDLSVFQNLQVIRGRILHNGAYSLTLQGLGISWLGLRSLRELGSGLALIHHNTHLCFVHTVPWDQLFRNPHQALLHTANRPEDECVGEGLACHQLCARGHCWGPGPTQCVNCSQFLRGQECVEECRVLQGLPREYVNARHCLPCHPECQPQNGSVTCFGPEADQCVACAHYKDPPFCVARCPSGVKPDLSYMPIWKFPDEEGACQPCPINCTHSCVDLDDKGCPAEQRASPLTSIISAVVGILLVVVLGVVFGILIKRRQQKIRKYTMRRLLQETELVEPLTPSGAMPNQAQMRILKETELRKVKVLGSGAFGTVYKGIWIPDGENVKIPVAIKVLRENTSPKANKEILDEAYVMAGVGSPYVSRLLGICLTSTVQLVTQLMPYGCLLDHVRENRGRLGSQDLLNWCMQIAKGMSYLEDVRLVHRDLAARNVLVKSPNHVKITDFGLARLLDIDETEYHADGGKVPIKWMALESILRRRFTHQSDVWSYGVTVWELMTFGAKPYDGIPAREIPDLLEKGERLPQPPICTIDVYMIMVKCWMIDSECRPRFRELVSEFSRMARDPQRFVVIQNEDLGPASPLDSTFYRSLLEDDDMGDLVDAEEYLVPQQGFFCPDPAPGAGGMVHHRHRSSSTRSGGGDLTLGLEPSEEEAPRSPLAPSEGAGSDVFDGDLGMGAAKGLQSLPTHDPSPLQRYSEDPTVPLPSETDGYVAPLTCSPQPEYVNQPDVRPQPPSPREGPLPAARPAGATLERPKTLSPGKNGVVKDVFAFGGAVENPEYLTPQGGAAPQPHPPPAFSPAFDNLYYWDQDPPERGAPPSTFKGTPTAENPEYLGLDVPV

`CCOC(=O)CN1CC23C=CC(O2)C(C(=O)NC2CCCC2)C3C1=O` (stereo not given): the viability in test [1] is 86.5%; in test [3], 86.5% (inactive); in test [4], 106% (inactive); in test [5], 98.2% (inactive); in test [6] (setting [9]) it was 87.6%; in test [6] (setting [10]), 98.2%. For the same compound, in test [2], the Her2 level is 84% (inactive). In addition, in test [6] (H69AR cells + 2 uM doxorubicin), the differential viability (reversal) was 10.6% (inactive). Further, the inhibition was -0.64% (inactive) in test [7] and 4.33% (inactive) in test [8].

Regarding `CCOC(=O)c1sc(C)c2c(=O)n(CC)nnc12`, the viability in test [1] is 94%; in test [3], 94% (inactive); in test [4], 98.3% (inactive); in test [5], 103% (inactive); in test [6] (setting [9]) it was 102%; in test [6] (setting [10]), 103%. In addition, the Her2 level in test [2] is 111% (inactive). The differential viability (reversal) in test [6] (H69AR cells + 2 uM doxorubicin) is 1.48% (inactive). Moreover, the figures for the inhibition in test [7] and in test [8] were -4% (inactive) and -9.52% (inactive), respectively.

For the compound `CCOc1ccc(-c2nnn(CC(=O)N3CCN(c4ccc(F)cc4)CC3)n2)cc1OCC`, the viability is 111% in test [1]; 111% (inactive) in test [3]; 76% (inactive) in test [4]; 81.9% (inactive) in test [5]; 92% in test [6] (setting [9]); 81.9% in test [6] (setting [10]). The Her2 level in test [2] is 102% (inactive). Moreover, in test [6] (H69AR cells + 2 uM doxorubicin), the differential viability (reversal) is -10.1% (inactive). The inhibition in test [7] was -2.93% (inactive); in test [8] it was -0.33% (inactive).

Take `CCOC(=O)CSc1nc(C)c(C(=O)OCC)s1`: the viability was 89% in test [1]; 89% (inactive) in test [3]; 105% (inactive) in test [4]; 101% (inactive) in test [5]; 97.8% in test [6] (setting [9]); 101% in test [6] (setting [10]). In test [2], the Her2 level was 93.5% (inactive). Besides, the differential viability (reversal) in test [6] (H69AR cells + 2 uM doxorubicin) is 3.4% (inactive). Also, the inhibition was 0.92% (inactive) in test [7] and -4.68% (inactive) in test [8].

For `Cc1ccc(-c2nnc3ccc(SCC(=O)NCc4ccco4)nn23)cc1`, the viability in test [1] was 100%; in test [3], 100% (inactive); in test [4], 89% (inactive); in test [5] it was 93.2% (inactive); in test [6] (setting [9]), 83.9%; in test [6] (setting [10]) it was 93.2%. The Her2 level in test [2] is 87.5% (inactive). Besides, the differential viability (reversal) in test [6] (H69AR cells + 2 uM doxorubicin) is 9.33% (inactive). Moreover, the inhibition in test [7] is -5.41% (inactive); in test [8], -8.33% (inactive).

Take `Cn1cc(CC(=O)Nc2cccc(C#N)c2)c2ccccc21`: the viability in test [1] was 101%; in test [3] it was 101% (inactive); in test [4], 97.7% (inactive); in test [5], 104% (inactive); in test [6] (setting [9]), 91.7%; in test [6] (setting [10]), 104%. Besides, in test [2], the Her2 level is 87.5% (inactive). For the same compound, the differential viability (reversal) in test [6] (H69AR cells + 2 uM doxorubicin) was 12.6% (inactive). The inhibition is -4.61% (inactive) in test [7] and -2.22% (inactive) in test [8].

Consider `Cc1ccc(N(CC(=O)NCC2CCCO2)S(C)(=O)=O)cc1Cl` (stereo not given), for which the viability was 106% in test [1]; 106% (inactive) in test [3]; 99.1% (inactive) in test [4]; 89.2% (inactive) in test [5]; 92.6% in test [6] (setting [9]); 89.2% in test [6] (setting [10]). Moreover, the Her2 level in test [2] was 82.5% (inactive). The differential viability (reversal) in test [6] (H69AR cells + 2 uM doxorubicin) is -3.35% (inactive). The inhibition in test [7] is 1.41% (inactive); in test [8], -3% (inactive).

Take `Fc1ccc(-c2csc3nnc(SCc4cccnc4)n23)cc1`: the viability was 108% in test [1]; 108% (inactive) in test [3]; 85.7% (inactive) in test [4]; 82.9% (inactive) in test [5]; 84.9% in test [6] (setting [9]); 82.9% in test [6] (setting [10]). In addition, the Her2 level in test [2] was 112% (inactive). In addition, in test [6] (H69AR cells + 2 uM doxorubicin), the differential viability (reversal) was -2.03% (inactive). Moreover, the inhibition in test [7] was -4.62% (inactive); in test [8], 8.33% (inactive).

`O=C(c1ccc(Cl)c(Cl)c1)N1CCOCC1`: the viability in test [1] was 102%; in test [3] it was 102% (inactive); in test [4], 91.7% (inactive); in test [5], 92.3% (inactive); in test [6] (setting [9]) it was 97.7%; in test [6] (setting [10]) it was 92.3%. In test [2], the Her2 level is 103% (inactive). In addition, the differential viability (reversal) in test [6] (H69AR cells + 2 uM doxorubicin) is -5.39% (inactive). Further, the inhibition was -0.66% (inactive) in test [7] and -10.8% (inactive) in test [8].

For the compound `Cn1c(=O)c(C(=O)Nc2cccnc2)c(O)c2ccccc21`, the viability was 81% in test [1]; 81% (inactive) in test [3]; 105% (inactive) in test [4]; 88.4% (inactive) in test [5]; 98.2% in test [6] (setting [9]); 88.4% in test [6] (setting [10]). Moreover, the Her2 level in test [2] was 59.5% (inactive). Moreover, the differential viability (reversal) in test [6] (H69AR cells + 2 uM doxorubicin) is -9.81% (inactive). Also, the inhibition in test [7] is -3.65% (inactive); in test [8] it was 2.46% (inactive).

`CCN1CCN(CCCNC(=O)c2cn(CCOC)c(=O)c3c2c2ccccc2n3C)CC1`: the viability in test [1] was 121%; in test [3], 121% (inactive); in test [4] it was 96.4% (inactive); in test [5] it was 97.2% (inactive); in test [6] (setting [9]), 90.3%; in test [6] (setting [10]), 97.2%. Further, the Her2 level in test [2] is 122% (inactive). In addition, the differential viability (reversal) in test [6] (H69AR cells + 2 uM doxorubicin) is 6.88% (inactive). The inhibition in test [7] is -2.11% (inactive); in test [8] it was -3.82% (inactive).

Consider `COc1ccccc1N1CCN(C(=O)c2ccc(CS(=O)(=O)c3ccccc3OC)o2)CC1`, for which the viability in test [1] is 90.5%; in test [3], 90.5% (inactive); in test [4] it was 85.1% (inactive); in test [5], 76.2% (inactive); in test [6] (setting [9]), 88.1%; in test [6] (setting [10]), 76.2%. For the same compound, the Her2 level in test [2] is 104% (inactive). Moreover, the differential viability (reversal) in test [6] (H69AR cells + 2 uM doxorubicin) is -11.9% (inactive). The results for the inhibition in test [7] and in test [8] were -5.39% (inactive) and -0.32% (inactive), respectively.

Take `Nc1ncnc2nc(SCCN3CCCCC3)[nH]c12`: the viability in test [1] was 119%; in test [3], 119% (inactive); in test [4] it was 102% (inactive); in test [5], 100% (inactive); in test [6] (setting [9]) it was 97.3%; in test [6] (setting [10]), 100%. In addition, in test [2], the Her2 level was 88% (inactive). Besides, the differential viability (reversal) in test [6] (H69AR cells + 2 uM doxorubicin) was 3.13% (inactive). Further, the inhibition was 3.29% (inactive) in test [7] and -5.32% (inactive) in test [8].

In the case of `O=C(Nc1cccnc1)c1cccc(NC(=O)c2ccco2)c1`, the viability was 97.5% in test [1]; 97.5% (inactive) in test [3]; 94.4% (inactive) in test [4]; 89.9% (inactive) in test [5]; 89.3% in test [6] (setting [9]); 89.9% in test [6] (setting [10]). For the same compound, the Her2 level in test [2] is 85% (inactive). The differential viability (reversal) in test [6] (H69AR cells + 2 uM doxorubicin) was 0.575% (inactive). The inhibition in test [7] was -1.56% (inactive); in test [8], 4.1% (inactive).

The viability is a read-out of living cells in per cent, often relative to untreated cells. For orientation: inhibition means the change of the read-out against control, counted positive when it falls.
